Measured values from different studies.
Compare with care: the assays were run in different laboratories.
RET: Proto-oncogene tyrosine-protein kinase receptor Ret (RET, Homo sapiens, UniProt P07949)
RET K758M: Proto-oncogene tyrosine-protein kinase receptor Ret (RET, Homo sapiens, UniProt P07949, K758M)
RET V804M: Proto-oncogene tyrosine-protein kinase receptor Ret (RET, Homo sapiens, UniProt P07949, V804M)
RET V804L: Proto-oncogene tyrosine-protein kinase receptor Ret (RET, Homo sapiens, UniProt P07949, V804L)
RET M918T: Proto-oncogene tyrosine-protein kinase receptor Ret (RET, Homo sapiens, UniProt P07949, M918T)

Structure (SMILES)	target	read-out	mode	technique	tested at	quantity	result
COc1ccc(NC(=O)Nc2cc(C)c3nc(NC(=O)c4ccccc4)sc3c2)c(OC)c1	RET	enzyme activity	inhibitor	radiometric	0.1 µM	remaining activity	133%
COc1ccc(CN2C3CC2CN(c2ccc(-c4cc(OCC(C)(C)O)cn5ncc(C#N)c45)cn2)C3)cn1	RET K758M	thermal stability	–	DSF	10 µM	ΔTm	11.9 °C
CCCOc1ccc(OC)c(F)c1C(=O)c1ccc(C(=O)N[C@@H]2CNC[C@H]2NC(=O)c2ccc3[nH]ncc3c2)cc1	RET	enzyme activity	inhibitor	–	0.5 µM	remaining activity	54%
C[C@H]1CCN(c2nccc(-c3cnn4ncccc34)n2)C1	RET V804M	binding	–	–	1 µM	remaining binding	84%
CNC(=O)c1cc(Oc2ccc(NC(=O)Nc3ccc(Cl)c(C(F)(F)F)c3)cc2)ccn1	RET	cell-free assay	–	–	0.5 µM	remaining signal	1.78%
Cc1cc(NC(=O)c2cccc3cc(-c4cccc5[nH]nc(N)c45)ccc23)ccc1F	RET V804L	enzyme activity	inhibitor	–	0.1 µM	activity vs control	116%
CO[C@]1(C(=O)N[C@@H](C)c2ccc(-n3cc(F)cn3)nc2)CC[C@H](c2nc(C)cc(Nc3cc(C)[nH]n3)n2)CC1	RET K758M	thermal stability	–	DSF	10 µM	ΔTm	14.2 °C
COc1cc2ncnc(Nc3ccc(Oc4ccccc4)cc3C)c2cc1OC	RET V804L	enzyme activity	inhibitor	–	1 µM	inhibition	3%
C[C@@H]1CCN(C(=O)CC#N)C[C@@H]1N(C)c1ncnc2[nH]ccc12	RET	cell-free assay	–	–	0.5 µM	remaining signal	92.4%
Cc1cccc(NC(=O)CNC(=O)c2ccccc2NS(=O)(=O)c2ccc3[nH]c(=O)[nH]c3c2)c1C	RET	enzyme activity	inhibitor	radiometric	0.1 µM	remaining activity	114%
Nc1cnc(N2CCc3cc(S(=O)(=O)Nc4c(F)cc(Cl)cc4F)cc(N4CCCC4=O)c32)nc1	RET	cell-free assay	–	competition with immobilised ligand	1 µM	remaining binding	89%
COc1cc(NC(=O)Nc2ccc(Br)cc2)cc2sc(NC(=O)c3ccccc3)nc12	RET	enzyme activity	inhibitor	radiometric	10 µM	remaining activity	106%
CCC(=N\O)/C(C)=C/c1ccc(F)cc1	RET M918T	cell-free assay	–	competition with immobilised ligand	1 µM	remaining binding	100%
O=C1Nc2ccc(Cl)cc2C1=Cc1cc(Cl)c(O)c(Cl)c1	RET	cell-free assay	–	–	0.5 µM	remaining signal	80.4%
N[C@H]1CCN(c2nccc(-c3cnn4ncccc34)n2)C1	RET M918T	binding	–	–	1 µM	remaining binding	90%
O=S(=O)(NC1CCC(c2cc(F)ccc2F)(S(=O)(=O)c2ccc(Cl)cc2)CC1)C(F)(F)F (centres unmarked)	RET V804M	cell-free assay	–	competition with immobilised ligand	1 µM	remaining binding	100%
CCN(CC)CCNC(=O)c1c(C)[nH]c(/C=C2\C(=O)Nc3ccc(F)cc32)c1C	RET	cell-free assay	–	–	0.5 µM	remaining signal	3.43%
Cc1ccc(C(=O)NCc2ccsc2)cc1C#Cc1cn(C(C)C)c2ncnc(N)c12	RET	enzyme activity	inhibitor	–	1 µM	activity vs control	4%
c1cnn2ncc(-c3ccnc(N4CCC45COC5)n3)c2c1	RET V804L	binding	–	–	1 µM	remaining binding	91%

Structure (SMILES)	target	read-out	mode	technique	tested at	quantity	result
Cc1ccc(NC(=O)c2ccc(C)c(C(F)(F)F)c2)cc1C#Cc1nn(C2CCC(O)CC2)c2ncnc(N)c12 (centres unmarked)	RET V804M	cell-free assay	–	–	10 µM	remaining signal	-2%
CS(=O)(=O)N1CCCC(NC(=O)[C@H](CCC2CCCCC2)NC(=O)c2ccc(CNc3ncnc4c3nnn4-c3ccccc3)cc2)C1 (some centres unmarked)	RET M918T	cell-free assay	–	competition with immobilised ligand	0.1 µM	remaining binding	93%
CN(C)c1ncc(F)c(-c2cnn3ncccc23)n1	RET	binding	–	–	1 µM	remaining binding	97%
CCc1cccc(NC(=O)c2cc(-c3ccc(OC)c(S(N)(=O)=O)c3)[nH]n2)c1	RET	enzyme activity	inhibitor	radiometric	10 µM	remaining activity	92.5%
CC(C)(O)c1cncc(-c2nc3ccc(F)cc3n2C2CC2)c1	RET	cell-free assay	–	competition with immobilised ligand	1 µM	remaining binding	100%
Nc1ncnc2occ(-c3ccc(NC(=O)Nc4cc(C(F)(F)F)ccc4F)cc3)c12	RET V804L	cell-free assay	–	–	20 µM	remaining signal	0%
CC(=O)Nc1cccc2c1CCN(C(=O)CCNC(=O)c1ccsc1)C2	RET	enzyme activity	inhibitor	radiometric	10 µM	remaining activity	90.8%
C[C@@H]1CN(c2cc(-c3nn(C)c4ccc(OC5(C)CC5)cc34)ncn2)C[C@H](C)O1	RET V804M	cell-free assay	–	competition with immobilised ligand	1 µM	remaining binding	100%
CN(CCCC(F)(F)F)c1nccc(-c2cnn3ncccc23)n1	RET M918T	binding	–	–	1 µM	remaining binding	99%
CCc1ccccc1C(=O)Nc1n[nH]c2c(C)c(F)c(C3C(C#N)=C(C)N(C)C(C)=C3C#N)cc12	RET M918T	cell-free assay	–	competition with immobilised ligand	1 µM	remaining binding	64%
CNC(=O)c1cc2c(Oc3ccc(NC(=O)C4(C(=O)Nc5ccc(F)cc5)CC4)cc3)ccnc2cc1OC	RET V804L	enzyme activity	inhibitor	radiometric	1 µM	inhibition	90%
Cc1cnn2ncc(-c3ccnc(N(C)C)n3)c2c1	RET	binding	–	–	1 µM	remaining binding	69%
COc1cc(NC(=O)Nc2cc(OC)c3nc(NC(=O)c4ccccc4)sc3c2)cc(OC)c1	RET	enzyme activity	inhibitor	radiometric	10 µM	remaining activity	101%
CC/C(=N\NC(=O)NCc1cccc(O)c1)c1ccc(O)c(C)c1O	Proto-oncogene tyrosine-protein kinase receptor Ret (RET, Homo sapiens, UniProt P07949, S891A)	enzyme activity	inhibitor	–	0.1 µM	inhibition	6.2%
Nc1nc(SCC(=O)Nc2ccc3c(c2)OCO3)[nH]c(=O)c1NC(=O)c1ccc(F)c(F)c1	RET	enzyme activity	inhibitor	radiometric	0.1 µM	remaining activity	109%
CC1CCCN1c1nccc(-c2cnn3ncccc23)n1 (centres unmarked)	RET V804L	binding	–	–	1 µM	remaining binding	85%
CCCCN(CCCC)C(=O)CN1C[C@H](c2cc(OC)c3c(c2)OCO3)[C@@H](C(=O)O)[C@@H]1CC(C)(C)CCC	RET V804M	cell-free assay	–	competition with immobilised ligand	1 µM	remaining binding	100%
COc1cccc(Nc2nc(C)c(C(=O)Nc3ccc4c(c3)OCO4)s2)c1	RET	enzyme activity	inhibitor	radiometric	0.1 µM	remaining activity	129%
COc1cc(-c2cc(-c3ccc(N4CCNCC4)cc3)cnc2N)cc(OC)c1OC	RET V804L	enzyme activity	inhibitor	–	0.1 µM	inhibition	2%
